Calls of active or inactive are those of the source. Rule as the data show it, unless noted: active = inhibition above about 30%; inactive = the rest.
Legend:
[1] = reducers of endogenous Her2 protein level, primary screen, SKBR3 breast tumor cells, AlphaScreen, ATP viability (AID 461;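 active = Her2 level under about 52% in both replicate screens, with viability over 70% of control, limit read from the data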;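 as to Her2 level: lower value means less Her2 protein in the cells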;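 as to viability: percent of carrier control wells set as 100% viability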); conditions: 18-24 h, measured here: SKBR3 viability, ATP luminescence, at 10 µM
[2] = molecular target: Receptor tyrosine-protein kinase erbB-2 (Homo sapiens) (UniProt P04626); assay: as above; conditions: 18-24 h, at 10 µM, stronger effect = lower value
[3] = SK-BR-3 cell growth inhibitors, pilot screen, 24 h, human (AID 572;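 active = viability at or below 10% of carrier control in both of two separate runs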;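 also: compound exposure lasted between 18 and 24 h rather than exactly 24 h; 100% = carrier-treated control wells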); conditions: SK-BR-3 viability, CellTiter-Glo luminescence, at 10 µM, stronger effect = lower value
[4] = HUVEC growth inhibition – cell-based, human, primary screen (AID 575;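 active = viability at or below 30% in both replicate assays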;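 also: 100% = median of untreated cell wells with 0.1% DMSO on each plate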); conditions: HUVEC proliferation, CellTiter-Glo luminescence, 72 h; at 10 µM; stronger effect = lower value
Outline: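 Assay system: Primary human umbilical vein endothelial cells | Quantity: 1250 cells per well | Medium: Supplemented EBM, 2% fetal bovine serum | Detection: CellTiter-Glo luminescence measuring cellular ATP | Read-out: % viability vs DMSO wells | Plate: Collagen-coated 384-well format | Times: 72 h exposure, 37 °C, 5% CO2, 30 min RT equilibration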

[5] = growth inhibitors of H69AR lung tumor, primary screen, human, duplicate replicates (AID 580;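 active = viability at or under a set limit in both replicates, limit being median viability minus 3 SD, cut at about 48% in these data, passing the limit was not always enough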;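 also: 100% = mean luminescence of untreated wells and 0% = no signal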); conditions: H69AR lung tumor cells viability, ATP luminescence, 72 h; at 10 µM; stronger effect = lower value
[6] = reversal of MRP1-mediated doxorubicin resistance, pilot screen, H69AR cells, doxorubicin co-treatment (AID 601;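 active = viability loss from added drug above about 55%, and viability with drug at most 40%, in both replicates, limit read from the data, passing the limit was not always enough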); conditions: CellTiter-Glo, 72 h, at 10 µM; for differential viability (reversal): stronger effect = higher value
[7] = 384-well plate pilot, post-Golgi transport modulator project, inhibition of yeast transport mutant growth (AID 636; in the data active = inhibition above about 31%); conditions: absorbance 615 nm, about 18 h, stronger effect = higher value
[8] = growth suppression of yeast trafficking mutant, preliminary HTS, modulators of trafficking downstream of Golgi apparatus project, 1536-format plate, OD 615 nm (AID 637); conditions: yeast transport mutant growth, absorbance 615 nm, 18 h; stronger effect = higher value
[9] = H69AR cells + 2 uM doxorubicin, measured here: viability with 2 uM doxorubicin, stronger effect = lower value
[10] = H69AR cells, compound alone cytotoxicity

Sequence of Receptor tyrosine-protein kinase erbB-2 (Homo sapiens) (P04626 whole entry, looked up): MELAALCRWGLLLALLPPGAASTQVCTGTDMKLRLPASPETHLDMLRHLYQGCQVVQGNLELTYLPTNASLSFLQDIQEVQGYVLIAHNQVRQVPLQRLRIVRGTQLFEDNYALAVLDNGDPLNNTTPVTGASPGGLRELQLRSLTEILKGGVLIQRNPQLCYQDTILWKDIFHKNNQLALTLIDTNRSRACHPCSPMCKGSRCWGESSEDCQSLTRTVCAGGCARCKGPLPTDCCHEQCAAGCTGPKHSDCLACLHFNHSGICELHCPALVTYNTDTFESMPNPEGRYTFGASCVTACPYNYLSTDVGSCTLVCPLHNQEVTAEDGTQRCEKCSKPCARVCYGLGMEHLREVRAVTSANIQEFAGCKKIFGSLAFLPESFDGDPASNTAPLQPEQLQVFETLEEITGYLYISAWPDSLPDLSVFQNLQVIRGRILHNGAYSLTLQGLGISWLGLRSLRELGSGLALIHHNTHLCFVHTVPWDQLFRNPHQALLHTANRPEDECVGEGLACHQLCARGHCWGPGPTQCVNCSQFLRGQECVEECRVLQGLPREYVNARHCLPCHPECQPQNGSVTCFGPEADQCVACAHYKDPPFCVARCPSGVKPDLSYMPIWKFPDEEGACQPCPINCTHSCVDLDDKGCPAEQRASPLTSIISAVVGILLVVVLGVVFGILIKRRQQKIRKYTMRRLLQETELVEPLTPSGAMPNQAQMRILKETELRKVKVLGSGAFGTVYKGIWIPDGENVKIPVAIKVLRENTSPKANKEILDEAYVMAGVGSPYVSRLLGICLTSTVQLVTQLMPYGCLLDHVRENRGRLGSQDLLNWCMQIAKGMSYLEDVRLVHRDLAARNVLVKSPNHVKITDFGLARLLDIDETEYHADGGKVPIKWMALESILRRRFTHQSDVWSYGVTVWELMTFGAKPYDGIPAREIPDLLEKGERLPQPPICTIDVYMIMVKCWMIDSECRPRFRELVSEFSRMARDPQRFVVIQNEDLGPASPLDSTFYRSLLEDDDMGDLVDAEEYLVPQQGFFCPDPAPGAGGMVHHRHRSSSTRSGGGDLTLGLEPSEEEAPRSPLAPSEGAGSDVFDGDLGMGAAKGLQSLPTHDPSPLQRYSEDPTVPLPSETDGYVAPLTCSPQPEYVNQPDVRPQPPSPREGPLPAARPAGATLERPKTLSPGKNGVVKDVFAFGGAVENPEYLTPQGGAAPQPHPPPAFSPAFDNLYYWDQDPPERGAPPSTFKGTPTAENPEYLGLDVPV

Row | SMILES | viability [1] [%] | Her2 level [2] | viability [3] | viability [4] | viability [5] | differential viability (reversal) ([6]; H69AR cells + 2 uM doxorubicin) | viability [6, 9] [%] | viability [6, 10] [%] | inhibition [7] | inhibition [8]
1 | CCOC(=O)CCNC(=O)Nc1ccc2nc(C)n(Cc3ccccc3Cl)c(=O)c2c1 | 87 | 110% (inactive) | 87% (inactive) | 92.9% (inactive) | 94.9% (inactive) | 7.92% (inactive) | 87 | 94.9 | -0.92% (inactive) | 1.67% (inactive)
2 | COC(=O)/C=c1\sc2ncnn2c1=O | 95 | 97.5% (inactive) | 95% (inactive) | 72.5% (inactive) | 78.7% (inactive) | -3.79% (inactive) | 82.5 | 78.7 | 1.62% (inactive) | 4.92% (inactive)
3 | Cc1cc(NC(=O)CSc2nccn2-c2ccc(Cl)cc2)no1 | 91.5 | 103% (inactive) | 91.5% (inactive) | 111% (inactive) | 106% (inactive) | 28% (inactive) | 78.1 | 106 | -1.56% (inactive) | -2.38% (inactive)
4 | CCOC(=O)c1cc(-c2nnc(-c3ccc(Oc4ccccc4)cc3)o2)c(C)nc1C | 85 | 88% (inactive) | 85% (inactive) | 80.5% (inactive) | 102% (inactive) | 16.7% (inactive) | 85.7 | 102 | -1.6% (inactive) | -0.16% (inactive)
5 | O=C(NCc1cccnc1)c1ccc(Cl)c(Cl)c1 | 89 | 75% (inactive) | 89% (inactive) | 95.2% (inactive) | 96.8% (inactive) | 9.16% (inactive) | 87.7 | 96.8 | -1.33% (inactive) | 3.61% (inactive)
6 | O=C(c1ccccc1)N1CCN(CC2CC=CCC2)CC1 (stereo not given) | 82.5 | 79% (inactive) | 82.5% (inactive) | 102% (inactive) | 96.1% (inactive) | 2.54% (inactive) | 93.5 | 96.1 | -6.05% (inactive) | 2.5% (inactive)
7 | CCOc1cc2[nH]c(=S)n(CC3CCCO3)c(=O)c2cc1OCC (stereo not given) | 105 | 103% (inactive) | 105% (inactive) | 88.3% (inactive) | 87.8% (inactive) | 7.12% (inactive) | 80.7 | 87.8 | -4.46% (inactive) | -3.77% (inactive)
8 | O=C(CNS(=O)(=O)c1ccccc1)NCc1ccccn1 | 84 | 76.5% (inactive) | 84% (inactive) | 96.2% (inactive) | 102% (inactive) | 8.75% (inactive) | 93.2 | 102 | -2.27% (inactive) | 1.45% (inactive)
9 | Cc1ccccc1-c1nc(CS(=O)(=O)CC(=O)N(C)C2CCCCC2)c(C)o1 | 108 | 104% (inactive) | 108% (inactive) | 90.9% (inactive) | 92.7% (inactive) | 0.46% (inactive) | 92.2 | 92.7 | 0.27% (inactive) | -5.08% (inactive)
10 | CCN1CCN(CCNC(=O)c2cn(C(C)c3ccccc3F)nn2)CC1 (stereo not given) | 122 | 98.5% (inactive) | 122% (inactive) | 82.3% (inactive) | 96.4% (inactive) | 8.63% (inactive) | 87.8 | 96.4 | -2.73% (inactive) | -4.6% (inactive)
11 | CC1(C)NC(=O)N(CC(O)COc2ccc(-c3ccccc3)cc2)C1=O (stereo not given) | 101 | 102% (inactive) | 101% (inactive) | 74.3% (inactive) | 96.7% (inactive) | 3.21% (inactive) | 93.5 | 96.7 | -2.24% (inactive) | -4.83% (inactive)
12 | CN(C)/C=C1\N=C(c2ccc(Cl)cc2Cl)OC1=O | 102 | 108% (inactive) | 102% (inactive) | 92.7% (inactive) | 95.9% (inactive) | 19.6% (inactive) | 76.3 | 95.9 | -3.29% (inactive) | -3.97% (inactive)
13 | O=C(CSc1nc2cc(Cl)ccc2s1)N1CCN(C(=O)c2ccco2)CC1 | 91 | 84.5% (inactive) | 91% (inactive) | 91.6% (inactive) | 100% (inactive) | 0.815% (inactive) | 99.5 | 100 | -3.87% (inactive) | 0.97% (inactive)
14 | CCOC(=O)C1CCN(c2nc3ccccc3nc2C(C#N)C(=O)OC(C)C)CC1 (stereo not given) | 95 | 124% (inactive) | 95% (inactive) | 83.9% (inactive) | 84.2% (inactive) | -3.45% (inactive) | 87.6 | 84.2 | 1.37% (inactive) | 4.6% (inactive)
15 | O=C(c1cccs1)c1cn(CC(=O)N2CCc3ccccc3C2)c2ccccc12 | 93 | 108% (inactive) | 93% (inactive) | 86.1% (inactive) | 86.9% (inactive) | 7.43% (inactive) | 79.5 | 86.9 | -6.13% (inactive) | 1.45% (inactive)
16 | CCn1nnnc1SCC(=O)N1CCOCC1 | 116 | 91% (inactive) | 116% (inactive) | 101% (inactive) | 97.6% (inactive) | 11.3% (inactive) | 86.3 | 97.6 | -4.53% (inactive) | 3.44% (inactive)
17 | CCOC(=O)N1CCN(C(=O)CN(C)S(=O)(=O)c2ccc(OC)c(OC)c2)CC1 | 100 | 94.5% (inactive) | 100% (inactive) | 104% (inactive) | 91.5% (inactive) | 3.21% (inactive) | 88.3 | 91.5 | -6.84% (inactive) | 1.97% (inactive)
18 | COc1cccc(C2CC(c3ccccc3)n3ncnc3N2)c1 (stereo not given) | 87 | 112% (inactive) | 87% (inactive) | 93.5% (inactive) | 90.2% (inactive) | 10.2% (inactive) | 80 | 90.2 | 2.82% (inactive) | 3.67% (inactive)
19 | COC(=O)c1ccccc1NC(=O)Nc1cccs1 | 99.5 | 90.5% (inactive) | 99.5% (inactive) | 84.3% (inactive) | 82.4% (inactive) | 7.46% (inactive) | 74.9 | 82.4 | -3.73% (inactive) | 0% (inactive)
20 | c1ccc(CSCc2cn3ccsc3n2)cc1 | 93.5 | 95.5% (inactive) | 93.5% (inactive) | 104% (inactive) | 99.1% (inactive) | 14.5% (inactive) | 84.6 | 99.1 | -0.27% (inactive) | -3.49% (inactive)
21 | Cc1cccc(N(C)C(=O)c2coc(=O)c3ccccc23)c1 | 85 | 81% (inactive) | 85% (inactive) | 82.9% (inactive) | 85.8% (inactive) | -2.86% (inactive) | 88.7 | 85.8 | -3.16% (inactive) | -1.64% (inactive)
22 | CCOc1cc(C2NC(=O)N(C)C(C)=C2C(=O)OC)cc(Br)c1O (stereo not given) | 112 | 79.5% (inactive) | 112% (inactive) | 69.9% (inactive) | 93.8% (inactive) | 21.3% (inactive) | 72.6 | 93.8 | -4.73% (inactive) | 4.44% (inactive)
23 | COc1ccc(C(O)Cn2c(=N)n(CCCN(C)C)c3ccccc32)cc1 (stereo not given) | 78.5 | 102% (inactive) | 78.5% (inactive) | 90.3% (inactive) | 97.5% (inactive) | 6.39% (inactive) | 91.1 | 97.5 | -0.26% (inactive) | -6.51% (inactive)
24 | COc1cccc(NC(=O)CSc2nnnn2C(C)C)c1 | 118 | 86.5% (inactive) | 118% (inactive) | 97.9% (inactive) | 103% (inactive) | 13.7% (inactive) | 89.7 | 103 | -3.65% (inactive) | 0.79% (inactive)
25 | COCCn1c(=O)[nH]c2cc(C(=O)N3CCN(Cc4ccc5c(c4)OCO5)CC3)ccc2c1=O | 93.5 | 106% (inactive) | 93.5% (inactive) | 117% (inactive) | 93.1% (inactive) | -1.86% (inactive) | 94.9 | 93.1 | 1.47% (inactive) | 9.34% (inactive)
26 | CCOC(=O)CN1C2=NCCN2c2ccccc21 | 89.5 | 82% (inactive) | 89.5% (inactive) | 96.1% (inactive) | 99% (inactive) | 10.9% (inactive) | 88.1 | 99 | -2.63% (inactive) | -4% (inactive)
27 | Cc1cccc(NC(=O)c2cc3ccccc3o2)c1 | 142 | 114% (inactive) | 142% (inactive) | 75.8% (inactive) | 86.3% (inactive) | 8.2% (inactive) | 78.1 | 86.3 | -7.4% (inactive) | -1.27% (inactive)
28 | COc1ccc(-c2nnn(CCc3nn[nH]n3)n2)cc1OC | 119 | 98.5% (inactive) | 119% (inactive) | 96.9% (inactive) | 95.5% (inactive) | -3.76% (inactive) | 99.2 | 95.5 | -3.6% (inactive) | 9.18% (inactive)
29 | CC(C)CCNC(=O)NC(=O)CSc1nnc(-c2ccccc2Br)o1 | 95 | 95.5% (inactive) | 95% (inactive) | 85.8% (inactive) | 104% (inactive) | 2.91% (inactive) | 101 | 104 | -4.74% (inactive) | 0% (inactive)

From PubChem BioAssay
